IC50 and inhibition data for 19 molecules are collected here from ChEMBL document CHEMBL1122458, “beta-Carbolines as benzodiazepine receptor ligands. 1. Synthesis and benzodiazepine receptor interaction of esters of beta-carboline-3-carboxylic acid” (J Med Chem, 1983).

The target in test [1] is GABA-A receptor; anion channel. As to the kind of experiment: Concentration that inhibits specific [3H]flunitrazepam binding to benzodiazepine receptor in bovine brain. Put shortly: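 Bovine cortex (frozen, -20 °C) homogenized in 50 mM Tris-HCl pH 7.4, spun 48000g 10 min, pellet resuspended; incubated 45 min with 0.2 nM [3H]flunitrazepam (final) and displacers. Rapid filtration over GF-B filters, three ice-cold washes, scintillation counting. Nonspecific binding with 10 µM diazepam. IC50 by log probit analysis, four to six concentrations, each in triplicate.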

Test [2] concerns the target GABA-A receptor; anion channel (Mus musculus) (UniProt Q8BHJ7+P26048+Q8QZW7+P50571+Q9R0Y8+P22723+A2AMW3+P62812+Q9JLF1+P26049+P22933+Q9D6F4+P63080+P27681+P16305). As to the kind of experiment: In vivo inhibition of specific [3H]flunitrazepam binding in mouse brain 10 minute after iv administration of 15 uM/Kg. Type of test: organism-based. Put shortly: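 Mouse brain ex vivo: specific [3H]flunitrazepam binding measured 10 min after iv dosing at 15 µmol/kg; reported as percent inhibition of specific binding, mean ± SEM of four determinations.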

SMILES strings stand for the structures.

In general, IC50 refers to the concentration that inhibits the measured activity by half. Higher therefore signals weaker potency. In turn, `CCCOC(=O)C1Cc2c([nH]c3ccccc23)CN1` (stereo unspecified) yielded an IC50 in test [1] of 4400 nM. Consider `O=C(O)c1cc2c3ccccc3nc-2c[nH]1`, for which the IC50 in test [1] was 7200 nM. The term inhibition denotes the percentage by which the read-out fell short of the control. Higher therefore signals strong suppression. Consider `N#CCCOC(=O)c1cc2c3ccccc3nc-2c[nH]1`, for which the inhibition in test [2] turned out to be 44.4%. In test [1], this molecule displayed an IC50 of 27 nM. In test [2], `COCCOC(=O)c1cc2c3ccccc3nc-2c[nH]1` returned an inhibition of 34.6%. The molecule also gave an IC50 in test [1] of 145 nM. For `O=C(OCc1ccccc1)c1cc2c3ccccc3nc-2c[nH]1` the same measures were 38.4% and 21 nM.

Regarding `CCCOC(=O)c1cc2c(cn1)[nH]c1ccccc12`, in test [2], the inhibition worked out at 62.7%. This molecule also yielded an IC50 in test [1] of 4.6 nM. On to `[2H]C([2H])([2H])OC(=O)c1cc2c(cn1)[nH]c1ccccc12`, for which the IC50 in test [1] was 5.3 nM. `COC(=O)c1cc2c(cn1)[nH]c1ccccc12` [BETA-CCM] came in with an inhibition in test [2] of 51.2%. Also, the IC50 in test [1] amounted to 2.5 nM.

In turn, `O=C(OCc1cccnc1)c1cc2c3ccccc3nc-2c[nH]1` gave an inhibition in test [2] of 49.4%. The molecule further yielded an IC50 in test [1] of 34 nM.

Regarding `O=C(OCc1ccccc1)C1Cc2c([nH]c3ccccc23)CN1` (stereo unspecified), in test [1], the IC50 came out at 2700 nM. Turning to `CCCCOC(=O)c1cc2c(cn1)[nH]c1ccccc12`, in test [2], the inhibition is 54.9%. Further, the IC50 in test [1] is 29 nM. Taken in the same sequence, the figures for `O=C(OCCF)c1cc2c3ccccc3nc-2c[nH]1` were 55.3% and 27 nM. Molecule `O=C(O)C1Cc2c([nH]c3ccccc23)CN1` (stereo unspecified) returned an IC50 in test [1] of 22000 nM.

For `CCOC(=O)c1cc2c(cn1)[nH]c1ccccc12`, the inhibition in test [2] was found to be 61.7%. In test [1], this molecule had an IC50 of 1.4 nM. As to `COC(=O)C1Cc2c([nH]c3ccccc23)CN1` (stereo unspecified), the inhibition in test [2] stood at 6.1%. Besides, in test [1], the IC50 worked out at 250 nM. In test [1], `CCOC(=O)C1Cc2c([nH]c3ccccc23)CN1` (stereo unspecified) displayed an IC50 of 6000 nM. In test [2], `O=C(OCCCl)c1cc2c3ccccc3nc-2c[nH]1` yielded an inhibition of 89%. In test [1], this molecule yielded an IC50 of 22 nM.

Regarding `CN(C)CCOC(=O)c1cc2c3ccccc3nc-2c[nH]1`, in test [2], the inhibition came out at 13.4%. Moreover, the IC50 in test [1] is 330 nM. In test [1], `CCCCOC(=O)C1Cc2c([nH]c3ccccc23)CN1` (stereo unspecified) came in with an IC50 of 4800 nM.
